# Screening data (PubChem)
# A selection: hits, their analogues and other compounds. The true share with any hit is near 1.8%.
# M4 PAM = CHRM4 positive allosteric modulation | P08173 | CHO-K1 hM4/Gqi5, Fluo-8 calcium fluorescence, ACh EC20; 0% = ACh EC20, 100% = maximal ACh | activation, % at 3 µM | 360,000 compounds, 0.4% hits;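 active = activation above its plate's cutoff, the mean activation of sample wells plus 3 SD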
# Target sequence (P08173 whole entry, looked up): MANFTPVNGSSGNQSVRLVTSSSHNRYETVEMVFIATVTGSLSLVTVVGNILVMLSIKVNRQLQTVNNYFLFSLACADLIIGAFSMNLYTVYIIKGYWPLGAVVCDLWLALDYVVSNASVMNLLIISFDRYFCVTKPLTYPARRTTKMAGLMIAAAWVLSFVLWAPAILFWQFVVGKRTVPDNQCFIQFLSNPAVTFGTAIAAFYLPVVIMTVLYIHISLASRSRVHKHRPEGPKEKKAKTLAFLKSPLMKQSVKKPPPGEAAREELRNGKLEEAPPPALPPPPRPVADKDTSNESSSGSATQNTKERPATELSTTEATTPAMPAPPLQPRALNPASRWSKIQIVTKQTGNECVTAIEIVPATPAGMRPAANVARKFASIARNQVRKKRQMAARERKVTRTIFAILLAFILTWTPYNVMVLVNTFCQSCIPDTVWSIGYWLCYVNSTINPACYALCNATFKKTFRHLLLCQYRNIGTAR
# CHRM4 agonist = CHRM4 agonism in calcium assay | 360,000 compounds, 0.14% hits | CHO-K1 hM4/Gqi5, Fluo-8 calcium fluorescence; vehicle 0%, full acetylcholine response 100% | AID 624127 | P08173 | activation, % at 3 µM;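 active = activation above the run mean over all test wells plus 3 SD, cut at about 32% in these data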;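 note: peak over basal fluorescence ratio per well then scaled between controls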
# CHRM5 antagonist = antagonists of human muscarinic M5 receptor (CHRM5) | AID 624040 | CHO-hM5 cells, Fluo-8 calcium fluorescence, ACh EC80 | 360,000 compounds, 0.59% hits | inhibition, % at 3 µM;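 active = inhibition above a per-plate cutoff, the mean of that plate's test compounds plus 3 SD, cut at about 27% in these data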
# M5 PAM = positive allosteric modulators of human muscarinic M5 receptor | CHO-K1 hM5, Fluo-8 calcium, ACh EC20 PAM; 0% = ACh EC20, 100% = ACh EC100 | activation, % at 3 µM | 360,000 compounds, 0.3% hits | P08912;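 active = activation above the run cutoff, the mean activation of all test compounds plus 3 SD, cut at about 18% in these data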
#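 system = human M5 receptor in CHO-K1 cells | compound = one concentration, 3 µM final (nominal) | schedule = Post-acetylcholine fluorescence recording 140 s | signal = Fluo-8 calcium dye fluorescence, kinetic read | benchmarks = low control EC20 acetylcholine (0%), high control EC100 acetylcholine (100%) | repeats = singlicate, one well per test compound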
# M5 ag = agonists of human muscarinic M5 receptor (CHRM5); CHO-K1 hM5 cells, Fluo-8 calcium fluorescence; 0% DMSO wells, 100% maximal acetylcholine response; 360,000 compounds, 0.19% hits; AID 624037; P08912; activation, % at 3 µM;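 active = activation above the run's mean over test compounds plus 3 SD, cut at about 23% in these data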;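 note: signal is peak over basal fluorescence ratio across the kinetic read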
# M4 antag = antagonists of human muscarinic M4 receptor (CHRM4) | inhibition, % at 3 µM | CHO-hM4 cells, ACh EC80, Fluo-8 calcium fluorescence | P08173 | 360,000 compounds, 0.73% hits;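 active = inhibition above its plate's cutoff, the mean inhibition of sample wells plus 3 SD, cut at about 27% in these data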
# Hits are given with their value; i = inactive; ! = a repeat was not active.
SMILES,M4 PAM,CHRM4 agonist,CHRM5 antagonist,M5 PAM,M5 ag,M4 antag
CCOC(=O)c1c(CSC(=N)N)n(-c2ccccc2)c2cc(Br)c(OC(C)=O)cc12,i,i,i,i,i,i
COC(=O)c1cc(C(=O)c2cccc(Cl)c2Cl)cn1C,i,i,i,i,i,i
CCOC(=O)C(C(=O)Nc1ccc(C)cc1)C1CCCCC1 (stereo unspecified),45,i,i,i,i,i
COc1ccc(C(=O)NC2CC(C)(C)NC(C)(C)C2)cc1S(=O)(=O)N1CCOCC1,i,i,i,i,i,i
O=C(CCNC(=O)c1ccco1)NNC(=O)c1ccc(Br)cc1,23.1,i,i,i,i,i
O=S(=O)(c1ccc(NC(=S)Nc2ccccc2)cc1)N1CCOCC1,29,i,i,24,i,i
C=CCc1cc(C=O)cc(OC)c1OCc1ccc(C(=O)O)cc1,20,i,i,i,i,i
O=c1[nH]ccc2c(O)cccc12,i,i,i,i,32,i
CN(C)Cc1cc(C(C)(C)c2ccccc2)ccc1O,i,i,29,i,i,i
Cc1cc(=O)[nH]c2cc(Cl)ccc12,i,i,i,i,i,i
COc1cc(/C=C2/NC(=O)NC2=O)cc(Br)c1OCc1ccc(C(=O)O)cc1,i,i,i,i,i,i
COc1ccccc1Nc1nc2ccccc2n1C,i,i,i,i,i,43.9
Cc1cc(/C=C2\NC(=O)NC2=O)c(C)n1-c1cccnc1,i,i,i,i,i,i
O=C(O)c1ccc(Br)cn1,20,i,i,i,i,i
CC(C)(C)Nc1nc(Nc2ccc([N+](=O)[O-])cc2)nc(NC(C)(C)C)n1,15,i,i,i,i,i
N#Cc1ccc(/C=C/C(=O)c2ccc3c(c2)OCO3)cc1,17.4,i,i,i,i,i
CC(c1ccccc1)C1OCC(C[N+]2(C)CCCCC2)O1 (stereo unspecified),i,i,30,i,i,45
CCNc1sc(C(=O)c2cccs2)c(N)c1-c1nc2ccccc2s1,i,i,i,i,i,38
O=C(O)C1CCCCC1C(=O)NCc1ccccc1 (stereo unspecified),i,i,i,i,i,i
O=C(c1ccccc1)c1ccccc1N1C(=O)C=CC1=O,i,i,i,i,i,71.8
Cc1n[nH]c(C)c1Cc1c(F)cccc1Cl,i,i,i,28,i,i
Cc1cccc(C)c1NC(=O)C(C)n1c(-c2ccc(=O)[nH]c2)nc2ccccc21 (stereo unspecified),i,i,i,i,i,i
COc1ccccc1C(CC(=O)c1ccccc1)C(=O)c1ccccc1 (stereo unspecified),i,i,i,i,i,27
O=C(NNC(=O)c1ccc(Oc2cc(Cl)cc(Cl)c2)o1)c1ccccc1,i,i,i,i,i,i
CCOC(=O)C1=C(COC(=O)/C=C/c2ccc(OC)cc2OC)NC(=O)NC1C (stereo unspecified),i,i,i,i,i,i
SMILES,M4 PAM,CHRM4 agonist,CHRM5 antagonist,M5 PAM,M5 ag,M4 antag
COc1ccccc1C(C[N+](=O)[O-])c1c(N)n(C)c(=O)n(C)c1=O (stereo unspecified),i,i,i,i,i,i
CC1(C(=O)NS(=O)(=O)c2ccc3c(c2)CCO3)CCN1C(=O)C1(c2ccc(Cl)cc2)CCC1 (stereo unspecified),i,i,i,i,i,i
COc1ccc(Cc2nc3ccc(C(=O)N(C)CCc4cnn(C)c4)cc3o2)cc1OC,i,i,i,i,i,i
COc1cc(C)nc(N(C)C(C)=O)n1,i,i,i,i,i,i
O=C(NN=Cc1c(O)ccc2ccccc12)c1ccncc1,i,i,i,i,46.0,i
CC(=O)N1CCN(Cc2nc3cc(NC(=O)c4ccccc4)ccc3n2C)CC1,i,i,i,i,i,i
COC(=O)c1[nH]c2ccccc2c1CN1CCOCC1,i,i,i,i,i,i
Cc1cc(C(=O)CSc2nc3ccccc3c(=O)[nH]2)c(C)n1CC1CCCO1 (stereo unspecified),i,i,36,i,i,27
Cc1ccccc1CN1C(=O)Nc2ccccc2C(=O)N1C(C)(C)C,i,i,i,50,i,i
COc1ccc(C)cc1N(CC(=O)Nc1cccnc1)S(=O)(=O)c1ccccc1,i,i,29,i,i,i
S=C(NCc1ccco1)Nc1cc(Cl)c(Cl)cc1Cl,i,i,33,i,i,i
CCc1ccccc1NS(=O)(=O)Cc1ccccc1,i,i,i,i,i,i
O=C(CC1C(=O)NCCN1CC1CCCCC1)NCc1ccc(F)cc1F (stereo unspecified),i,i,i,i,i,i
CN(C(=O)CN1C(=O)S/C(=C\c2ccc(Cl)cc2)C1=O)C1CCS(=O)(=O)C1 (stereo unspecified),17,i,i,i,i,i
CCOC(=O)C1OC1(c1ccccc1)c1ccccc1 (stereo unspecified),i,i,i,i,i,i
CCN(CC)CCN(C(=O)c1ccc([N+](=O)[O-])cc1)c1nc2ccc(OC)cc2s1,32,i,i,i,i,i
C[N+]1(C)CCC(=C(c2ccccc2)c2ccccc2)CC1,i,i,99,i,i,100
N#CCCN1CCN(CCC#N)C1=S,i,i,i,i,30,i
O=C(Nc1ccc(-c2nc3ccc(NC(=O)c4cccs4)cc3[nH]2)cc1)c1cccs1,i,i,27.3,i,i,45.9
CCNC(=O)C1(c2ccccc2)CCCC1,i,i,i,i,i,i
CC(C)(C)CN1CCC(Oc2cccc(C(=O)N3CCNC(=O)C3(C)C)c2)CC1,i,i,30.9,i,i,i
CCCCN1CC(=O)N2[C@H](c3ccc(OC)cc3)[C@@H]3C(=O)N(CC)C(=O)[C@@H]3[C@]2(C)C1=O,i,i,i,i,i,i
O=C(CCNC(=O)c1ccc([N+](=O)[O-])cc1)NNC(=O)c1ccccc1F,26,i,i,i,i,i
Cc1c(Cl)cnc(NC(=O)COC(=O)Cc2coc3ccc4ccccc4c23)c1Cl,i,i,i,i,i,i
C=C(CN(C)C)C(=O)c1ccc(OC2OC(COC(C)=O)C(OC(C)=O)C(OC(C)=O)C2OC(C)=O)cc1 (stereo unspecified),i,i,i,i,i,i
CN1C(=S)SC(C)(C)C1(C)NO (stereo unspecified),i,i,i,26.3,i,i
